Data set [1] has as its system NRK-52E. Nature of the data set: Cytotoxicity against rat NRK-52E cells assessed as reduction in cell viability at 1 to 50 uM pretreated with 33 mM glucose for 6 hrs followed by compound addition and measured after 24 hrs by Alamar blue dye based microplate reader analysis. It is filed as toxicity. The conditions noted are these: dose 1-50 µM. The essentials: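 Alamar blue assay in NRK-52E cells grown in high-glucose DMEM with 10% FBS at 37 °C, 5% CO2. At 80-90% confluency, cells got 33 mM glucose for 6 h, then compound at 1-50 μM (vehicle 0.1% DMSO + 1XPBS) for 24 h. Dye incubation 4 h; OD read at 570 and 600 nm. Viability expressed as the absorbance ratio to the vehicle control.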
For orientation: Resazurin is reduced to fluorescent resorufin, in cell work by metabolically active cells.

Data set [2] addresses T1, Sodium/glucose cotransporter 2 (Rattus norvegicus, UniProt P53792).
T1 sequence (P53792 whole entry): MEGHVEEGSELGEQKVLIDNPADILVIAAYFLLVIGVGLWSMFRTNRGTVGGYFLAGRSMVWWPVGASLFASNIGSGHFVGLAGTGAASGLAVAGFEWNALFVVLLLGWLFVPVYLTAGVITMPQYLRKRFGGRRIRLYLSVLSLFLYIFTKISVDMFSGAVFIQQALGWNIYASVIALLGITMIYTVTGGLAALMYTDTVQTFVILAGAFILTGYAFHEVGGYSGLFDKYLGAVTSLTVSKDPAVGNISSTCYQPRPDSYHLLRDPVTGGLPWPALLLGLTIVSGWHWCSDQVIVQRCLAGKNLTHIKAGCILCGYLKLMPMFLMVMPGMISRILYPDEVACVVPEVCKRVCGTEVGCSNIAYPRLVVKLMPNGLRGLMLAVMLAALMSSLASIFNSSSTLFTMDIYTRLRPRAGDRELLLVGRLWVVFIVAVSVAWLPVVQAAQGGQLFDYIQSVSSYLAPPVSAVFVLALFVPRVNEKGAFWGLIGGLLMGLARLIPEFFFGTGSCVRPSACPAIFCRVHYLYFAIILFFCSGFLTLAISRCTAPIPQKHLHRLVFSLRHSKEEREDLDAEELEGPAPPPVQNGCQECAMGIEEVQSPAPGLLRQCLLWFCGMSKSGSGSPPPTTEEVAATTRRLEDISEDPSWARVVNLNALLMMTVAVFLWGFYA
Nature of the data set: Inhibition of SGLT2-mediated glucose uptake in rat NRK-52E cells assessed as reduction in glucose uptake preincubated with 33 mM glucose for 6 hrs followed by compound addition and measured after 24 hrs by fluorescence based microplate reader analysis. It is filed as cell-based. The essentials:
(§1)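 6-NBDG uptake in NRK-52E cells seeded at 1×10^4/well, exposed to 33 mM glucose for 6 h, then to compound (1, 5, 10 μM; dose series 100 nM-10 μM; vehicle 0.1% DMSO + 1XPBS) for 24 h. Cells were rinsed in Na+-free buffer and given 20 μM 6-NBDG in Na+ or Na+-free HEPES buffer (pH 7.4) for 20 min at 37 °C. After lysis in 1% Triton X (pH 10) plus DMSO, fluorescence was read at 470/540 nm. Results are fold change vs control; n = 3.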

In data set [3] the test system is NRK-52E. Put plainly: Inhibition of ROS generation in rat NRK-52E cells assessed as reduction in intracellular ROS generation at […] preincubated with glucose for 6 hrs followed by compound addition and measured after 24 hrs by DCFDA staining based spectrofluorometric analysis relative to glucose alone. It is filed as functional, cell-based. The essentials: (§2)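 NRK-52E cells in 24-well plates got 33 mM glucose for 6 h, then compound at 100 nM-10 μM (vehicle 0.1% DMSO + 1XPBS) for 24 h. Cells were loaded with 10 μM H2DCFDA for 30 min at 37 °C in the dark, lysed with 1% Triton X-100 and DMSO. Fluorescence was read at 480/530 nm in triplicate; the glucose-only signal was set as 100%.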

The test system of data set [4] is NRK-52E. Put plainly: Downregulation of SGLT2 protein expression in glucose-induced rat NRK-52E cells at 1 to 5 uM by Western blotting analysis. The conditions noted are these: dose 1-5 µM. It is filed as functional, cell-based. Put shortly:
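NRK-52E cells got 33 mM glucose for 6 h, then compound for 24 h, and were lysed in RIPA with protease/phosphatase inhibitors; protein was measured by BCA. Samples of about 20-30 μg were run on 10% SDS-PAGE and transferred to nitrocellulose. Blots were blocked in 1% BSA, probed with anti-SGLT2 (1:1000) overnight at 4 °C, then HRP anti-rabbit (1:1000) for 2 h, and detected by ECL with densitometry. β-actin served as loading control; three repeats.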

Data set [5] relates to NRK-52E. Nature of the data set: Inhibition of NF-kappaB activation in glucose induced rat NRK-52E cells at 0.005 to 5 uM by Western blotting analysis. It is filed as cell-based. The conditions noted are these: dose 0.005-5 µM. (A western blot detects proteins with antibodies after separation by electrophoresis.)
For data set [6], the system named is NRK-52E. Nature of the data set: Downregulation of NOX-4 expression in glucose induced rat NRK-52E cells at 1 to 5 uM by Western blotting analysis. The conditions noted are these: dose 1-5 µM. It is filed as functional, cell-based.
Data set [7] deals with NRK-52E. Nature of the data set: Effect of SGLT1 protein expression in glucose-induced rat NRK-52E cells at 1 to 5 uM by Western blotting analysis. It is filed as functional, cell-based. The conditions noted are these: dose 1-5 µM.
The target in data set [8] is T2, Sodium/glucose cotransporter 2 (Rattus norvegicus) (UniProt P53792).
T2 sequence (whole entry): T1 sequence (P53792 whole entry)
Nature of the data set: Inhibition of SGLT2-mediated glucose uptake in rat NRK-52E cells assessed as reduction in glucose uptake by measuring fold change at 500 nM preincubated with 33 mM glucose for 6 hrs followed by compound addition and measured after 24 hrs by fluorescence based microplate reader analysis. It is filed as cell-based. Put shortly: as §1

For data set [9], the system named is NRK-52E. Nature of the data set: Induction of AMPK phosphorylation in glucose induced rat NRK-52E cells at 1 to 5 uM by Western blotting analysis. In kind it is cell-based. The conditions noted are these: filed as activator, dose 1-5 µM.
For data set [10], the system named is NRK-52E. Put plainly: Downregulation of TGF-beta1 expression in glucose induced rat NRK-52E cells at 0.005 to 5 uM by Western blotting analysis. It is filed as functional, cell-based. The conditions noted are these: dose 0.005-5 µM.
Another data set concerns Mitochondrial membrane. Nature of the data set: Restoration of mitochondrial membrane depolarization in glucose induced rat NRK-52E cells assessed as increase in green fluorescence intensity at […] pretreated with glucose for 6 hrs followed by compound addition and measured after 24 hrs by rhodamine-123 staining based cytofluorimetric analysis. In kind it is cell membranes. Put shortly:
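NRK-52E cells (2×10^5/well) received 33 mM glucose for 6 h, then compound at 500 nM, 1 or 5 μM for 24 h. They were stained with 200 ng/mL rhodamine 123 for 30 min at 37 °C, washed, and analysed by flow cytometry.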

Data set [11] concerns NRK-52E. Put plainly: Inhibition of fibronectin expression in glucose induced rat NRK-52E cells at 0.005 to 5 uM by Western blotting analysis. It is filed as functional, cell-based. The conditions noted are these: dose 0.005-5 µM.
The test system of data set [12] is NRK-52E. Put plainly: Inhibition of ROS generation in rat NRK-52E cells assessed as reduction in intracellular ROS generation at 0.25 to 10 uM preincubated with glucose for 6 hrs followed by compound addition and measured after 24 hrs by DCFDA staining based spectrofluorometric analysis. It is filed as functional, cell-based. The conditions noted are these: dose 0.25-10 µM. The essentials:
as §2

Data set [13] deals with NRK-52E. Nature of the data set: Downregulation of IL-6 expression in glucose induced rat NRK-52E cells at 0.005 to 5 uM by Western blotting analysis. It is filed as functional, cell-based. The conditions noted are these: dose 0.005-5 µM.
In data set [14] the test system is NRK-52E. Nature of the data set: Inhibition of collagen-IV expression in glucose induced rat NRK-52E cells at 0.005 to 5 uM by Western blotting analysis. In kind it is functional, cell-based. The conditions noted are these: dose 0.005-5 µM.
Data set [15] has as its target T2, Sodium/glucose cotransporter 2 (Rattus norvegicus). Nature of the data set: Inhibition of SGLT2-mediated glucose uptake in rat NRK-52E cells assessed as reduction in glucose uptake at 1 to 10 uM preincubated with 33 mM glucose for 6 hrs followed by compound addition and measured after 24 hrs by fluorescence based microplate reader analysis. It is filed as cell-based. The conditions noted are these: dose 1-10 µM. The essentials: as §1

For data set [16] the target is unchanged. Nature of the data set: Inhibition of SGLT2-mediated glucose uptake in rat NRK-52E cells assessed as fold decrease in reduction of glucose uptake at 1 uM preincubated with 33 mM glucose for 6 hrs followed by compound addition and measured after 24 hrs by fluorescence based microplate reader analysis relative to glucose alone. It is filed as cell-based. The essentials: as §1

Calls of active or inactive are those of the source. The calls are words filed in the database; no cut-off is given here.

The values that follow come from ChEMBL document CHEMBL6134775, “Breaking boundaries in diabetic nephropathy treatment: design and synthesis of novel steroidal SGLT2 inhibitors” (RSC Med Chem, 2025).

For the molecule `CC(=O)O[C@H]1CC[C@@]2(C)C(=CC[C@@H]3[C@@H]2CC[C@]2(C)c4c(cnc5cc(-c6ccc(Cl)cc6)nn45)C[C@@H]32)C1`, in the data set with NRK-52E [1], the Activity entry is listed as “Non-toxic”.
The same measure, in the same setting: with `CC(=O)O[C@H]1CC[C@@]2(C)C(=CC[C@@H]3[C@@H]2CC[C@]2(C)c4c(cnc5nc6cc(Cl)ccc6n45)C[C@@H]32)C1` the entry was “Non-toxic”.
Usually IC50 stands for the concentration that gives 50% inhibition. Consider `Cc1ccc([C@@H]2O[C@H](CO)[C@@H](O)[C@H](O)[C@H]2O)cc1Cc1ccc(-c2ccc(F)cc2)s1` [CANAGLIFLOZIN ANHYDROUS], for which, in [2], the IC50 is 2.35 nM.
Take `C[C@]12CC[C@H](O)CC1=CC[C@@H]1[C@@H]2CC[C@]2(C)c3c(cnc4nc5cc(Cl)ccc5n34)C[C@@H]12`: the Activity result in the data set on NRK-52E [1] is “Non-toxic”.
The same measure, in the same setting: with `CC(=O)O[C@H]1CC[C@@]2(C)C(=CC[C@@H]3[C@@H]2CC[C@]2(C)c4c(cnc5nc6c(Cl)cccc6n45)C[C@@H]32)C1` the entry was “Non-toxic”.
Take `C[C@]12CC[C@H](O)CC1=CC[C@@H]1[C@@H]2CC[C@]2(C)c3c(cnc4nc5ccccc5n34)C[C@@H]12`: the Activity result with NRK-52E [1] is listed as “Non-toxic”. Also, the inhibition entry (in the data set with NRK-52E [3]; in the data set with NRK-52E [5]; with NRK-52E [11]; in the data set on NRK-52E [14]; in data set [15]) was “Active” each time. Further, the outcome in the data set with NRK-52E [4], in the data set with NRK-52E [6], in the data set with NRK-52E [9], in the data set on NRK-52E [10], with Mitochondrial membrane and in the data set on NRK-52E [13] was Active. Further, the result in the data set with NRK-52E [7] was inactive. Moreover, the fold change (FC) in data set [8] is 1.4; in [16], 2. Further, the inhibition entry in the data set with NRK-52E [12] is on record as “Active; Significant Decrease Observed”. In addition, the IC50 in data set [2] is 2.91 nM.
For `C[C@]12CC[C@H](O)CC1=CC[C@@H]1[C@@H]2CC[C@]2(C)c3c(cnc4nc5c(Cl)cccc5n34)C[C@@H]12`, in the data set on NRK-52E [1], the Activity result is on record as “Non-toxic”.
Regarding `C[C@]12CC[C@H](O)CC1=CC[C@@H]1[C@@H]2CC[C@]2(C)c3c(cnc4cc(-c5ccccc5)nn34)C[C@@H]12`, the Activity result in the data set with NRK-52E [1] is “Non-toxic”.
`CC(=O)O[C@H]1CC[C@@]2(C)C(=CC[C@@H]3[C@@H]2CC[C@]2(C)c4c(cnc5cc(-c6ccccc6)nn45)C[C@@H]32)C1`: in the data set with NRK-52E [1], the Activity entry is listed as “Non-toxic”.
`CC(=O)O[C@H]1CC[C@@]2(C)C(=CC[C@@H]3[C@@H]2CC[C@]2(C)c4c(cnc5nc6ccccc6n45)C[C@@H]32)C1`: the Activity entry with NRK-52E [1] is recorded as “Non-toxic”.
Still for that read-out and setting: with `CC(=O)O[C@H]1CC[C@@]2(C)C(=CC[C@@H]3[C@@H]2CC[C@]2(C)c4c(cnc5nc6ccc(Cl)cc6n45)C[C@@H]32)C1` the entry was “Non-toxic”; with `CC(=O)O[C@H]1CC[C@@]2(C)C(=CC[C@@H]3[C@@H]2CC[C@]2(C)c4c(cnc5c(C#N)cnn45)C[C@@H]32)C1`, “Non-toxic”.
Consider `CC(=O)O[C@H]1CC[C@@]2(C)C(=CC[C@@H]3[C@@H]2CC[C@]2(C)c4c(cnc5cc(-c6ccc(Br)cc6)nn45)C[C@@H]32)C1`, for which, in the data set on NRK-52E [1], the Activity result was “Non-toxic”.
`C[C@]12CC[C@H](O)CC1=CC[C@@H]1[C@@H]2CC[C@]2(C)c3c(cnc4cc(-c5ccc(Br)cc5)nn34)C[C@@H]12`: in the data set with NRK-52E [1], the Activity entry was “Non-toxic”.
Regarding `C[C@]12CC[C@H](O)CC1=CC[C@@H]1[C@@H]2CC[C@]2(C)c3c(cnc4cc(-c5ccc(Cl)cc5)nn34)C[C@@H]12`, in the data set on NRK-52E [1], the Activity result is recorded as “Non-toxic”.
As for `COc1cccc2nn3c4c(cnc3c12)C[C@H]1[C@@H]2CC=C3C[C@@H](OC(C)=O)CC[C@]3(C)[C@H]2CC[C@]41C`, the Activity result with NRK-52E [1] is given as “Non-toxic”. Also, in [15], the inhibition entry is “inactive”.
Regarding `COc1cccc2nn3c4c(cnc3c12)C[C@H]1[C@@H]2CC=C3C[C@@H](O)CC[C@]3(C)[C@H]2CC[C@]41C`, the Activity entry in the data set on NRK-52E [1] is given as “Non-toxic”. Further, the inhibition result in data set [15] is “inactive”.
